Assay results reported in ChEMBL document CHEMBL3853311, “Deuterium-Labeled Precursor Feeding Reveals a New pABA-Containing Meroterpenoid from the Mango Pathogen Xanthomonas citri pv. mangiferaeindicae” (J Nat Prod, 2016).
Calls of active or inactive are those of the source. No cut-off for these calls is given here.

Key:
[1] = Cytotoxicity against human A549 cells assessed as decrease in cell viability after 48 hrs by MTT assay; assay type: functional, cell-based; conditions: A549, 48 h
In short: (§1)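 Cells kept in DMEM/F12 with 10% FBS, 2 mM glutamine, penicillin/streptomycin at 37 °C, 5% CO2; exponential-phase cells seeded at 1 × 10^4/well for 24 h. Treated at 0.2, 2 and 20 μg/mL for 48 h at 37 °C; vehicle controls = 100% viability. Formazan dissolved in DMSO, read at 570 nm (620 nm reference). IC50 by four-parameter logistic fit, ≥3 independent measurements, ±95% CI.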

[2] = Cytotoxicity against human PC3 cells assessed as decrease in cell viability after 48 hrs by MTT assay; assay type: functional, cell-based; conditions: PC-3, 48 h; in short: as §1
[3] = Cytotoxicity against human Caco2 cells assessed as decrease in cell viability after 48 hrs by MTT assay; assay type: functional, cell-based; conditions: Caco-2, 48 h; in short: as §1
[4] = Cytotoxicity against human MDA-MB-231 cells assessed as decrease in cell viability after 48 hrs by MTT assay; assay type: functional, cell-based; conditions: MDA-MB-231, 48 h; in short: as §1
[5] = Cytotoxicity against HEK293 cells assessed as decrease in cell viability after 48 hrs by MTT assay; assay type: toxicity, cell-based; conditions: human; in short: as §1
[6] = Cytotoxicity against human MPanc96 cells assessed as decrease in cell viability after 48 hrs by MTT assay; assay type: functional, cell-based; conditions: MPANC96, 48 h; in short: as §1
[7] = Cytotoxicity against human U87MG cells assessed as decrease in cell viability after 48 hrs by MTT assay; assay type: functional, cell-based, U-87MG ATCC; conditions: U-87 MG; in short: as §1
[8] = Cytotoxicity against human MCF7 cells assessed as decrease in cell viability after 48 hrs by MTT assay; assay type: functional, cell-based; conditions: MCF7, 48 h; in short: as §1
[9] = Cytotoxicity against human HeLa cells assessed as decrease in cell viability after 48 hrs by MTT assay; assay type: functional, cell-based; in short: as §1
[10] = Cytotoxicity against human 253JBV cells assessed as decrease in cell viability after 48 hrs by MTT assay; assay type: functional, cell-based; in short: as §1
MDA-MB-231 [11] = assay: Induction of autophagy in human MDA-MB-231 cells assessed as decrease in polyubiquitinated protein levels at IC50 to 2 times IC50 after 24 to 48 hrs by immunoblot analysis; assay type: functional, cell-based
In short: (§2)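 Cells seeded at 2.5 × 10^5/well, treated 24 h later at 1/2 IC50, IC50 and 2× IC50 (legend says 24 h, methods 48 h). Controls: MG132 4.76 μg/mL, BafA1 0.1 μg/mL, DMSO. Lysed in RIPA with protease inhibitors, BCA protein assay, 30 μg on 15% Tris/glycine SDS-PAGE. Blotted for LC3-I/II, p62 and polyubiquitinated proteins with HRP secondary and ECL detection.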

MDA-MB-231 [12] = assay: Induction of autophagy in human MDA-MB-231 cells assessed as decrease in p62 levels at 2 times IC50 after 24 to 48 hrs by immunoblot analysis; assay type: functional, cell-based; in short: as §2
HeLa [13] = assay: Induction of autophagy in human HeLa cells assessed as decrease in p62 levels at IC50 after 24 to 48 hrs by immunoblot analysis
Homo sapiens [14] = species: Homo sapiens; assay: Induction of autophagy in human 253JBV cells assessed as decrease in p62 levels at 2 times IC50 after 24 to 48 hrs by immunoblot analysis; assay type: functional, cell-based; in short: as §2
Homo sapiens [15] = species: Homo sapiens; assay: Induction of autophagy in human 253JBV cells assessed as vacuole formation at 20 ug/ml after 48 hrs by microscopy; assay type: functional, cell-based
In short: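 Bladder cells grown 48 h untreated or with 20 μg/mL test agent, then inspected for morphology and vacuoles by inverted light microscopy against the control group.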

Homo sapiens [16] = species: Homo sapiens; assay: Induction of autophagy in human 253JBV cells assessed as conversion of LC3-1 to LC3-2 at IC50 to 2 times IC50 after 24 to 48 hrs by immunoblot analysis; assay type: functional, cell-based; in short: as §2
HeLa [17] = assay: Induction of autophagy in human HeLa cells assessed as conversion of LC3-1 to LC3-2 at IC50 to 2 times IC50 after 24 to 48 hrs by immunoblot analysis; assay type: functional, cell-based; in short: as §2
Homo sapiens [18] = species: Homo sapiens; assay: Induction of autophagy in human 253JBV cells assessed as decrease in polyubiquitinated protein levels at IC50 after 24 to 48 hrs by immunoblot analysis; assay type: functional, cell-based; in short: as §2
HeLa [19] = assay: Induction of autophagy in human HeLa cells assessed as decrease in p62 levels at IC50 after 24 to 48 hrs by immunoblot analysis; assay type: functional, cell-based; in short: as §2
MDA-MB-231 [20] = assay: Induction of autophagy in human MDA-MB-231 cells assessed as conversion of LC3-1 to LC3-2 at IC50 to 2 times IC50 after 24 to 48 hrs by immunoblot analysis; assay type: functional, cell-based; in short: as §2

C=C1C(=O)O[C@@H]2C3O[C@]3(C)CC/C=C(\C)CC[C@@H]12 (stereo not given in full)
IC50 [1]: 22 µM
IC50 [2]: 13 µM
IC50 [3]: 23.4 µM
IC50 [4]: 4.36 µM
IC50 at 48 h [5]: 3.1 µM
IC50 [6]: 20.3 µM
IC50 [7]: 4.86 µM
IC50 [8]: 27.7 µM
IC50 [9]: 23.1 µM
IC50 [10]: 25.3 µM

C/C(=C\CC/C(C)=C/Cc1cc(C(=O)O)ccc1N)CC/C=C(\C)CC/C=C(\C)CCC(=O)O
Activity (MDA-MB-231 [11]): Active
IC50 [1]: 25.8 µM
IC50 [2]: 42.3 µM
IC50 [3]: 25.9 µM
IC50 [4]: 12.9 µM
IC50 at 48 h [5]: 6.45 µM
Activity (MDA-MB-231 [12]): Active
Activity (HeLa [13]): Active
IC50 [6]: 36.4 µM
Activity (Homo sapiens [14]): Active
Activity (Homo sapiens [15]): Active
Activity (Homo sapiens [16]): Active
Activity (HeLa [17]): Active
Activity (Homo sapiens [18]): Active
IC50 [7]: > 42.8 µM
Activity (HeLa [19]): Active
Activity (MDA-MB-231 [20]): Active
IC50 [8]: > 42.8 µM
IC50 [9]: 18.2 µM
IC50 [10]: 36.5 µM
